Compound activity from PubChem.
Hits are enriched below; roughly 2.2% of the tested compounds scored in any of these assays.
TRAIL sens C8 – viability loss with TRAIL in NB7+C8 cells, primary screen, TRAIL sensitizer project, cell-based, ATPlite luminescence; inhibition (viability loss, TRAIL sensitization), % at 10 µM; 360,000 tested, 1% active; AID 624354, 2012;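 active means compounds causing at least 50% loss of cell viability in the single-dose screen, relative to plate controls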
NF-kB expr up – activators of NF-kB expression in neurons, primary screen, cell-based, HTS; fold change at 12.5 µM; 190,000 tested, 1.6% active; human neuronal cells, NF-kB reporter expression; hits give high values; in the data active means fold change above about 3.3
FLuc inhib CS – firefly luciferase enzyme inhibitors, primary screen, artefact control for luciferase-based inhibitor screens, biochemical, luminescence, ATPLite. AID 1006, 2008. inhibition, % at 10 µM. 200,000 tested, 1.5% active. Luciferin 4-monooxygenase (Photinus pyralis), P08659. 10 min;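 active means inhibition above about 50% when tested at 10 µM, limit read from the data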
Target sequence (P08659 whole entry, looked up): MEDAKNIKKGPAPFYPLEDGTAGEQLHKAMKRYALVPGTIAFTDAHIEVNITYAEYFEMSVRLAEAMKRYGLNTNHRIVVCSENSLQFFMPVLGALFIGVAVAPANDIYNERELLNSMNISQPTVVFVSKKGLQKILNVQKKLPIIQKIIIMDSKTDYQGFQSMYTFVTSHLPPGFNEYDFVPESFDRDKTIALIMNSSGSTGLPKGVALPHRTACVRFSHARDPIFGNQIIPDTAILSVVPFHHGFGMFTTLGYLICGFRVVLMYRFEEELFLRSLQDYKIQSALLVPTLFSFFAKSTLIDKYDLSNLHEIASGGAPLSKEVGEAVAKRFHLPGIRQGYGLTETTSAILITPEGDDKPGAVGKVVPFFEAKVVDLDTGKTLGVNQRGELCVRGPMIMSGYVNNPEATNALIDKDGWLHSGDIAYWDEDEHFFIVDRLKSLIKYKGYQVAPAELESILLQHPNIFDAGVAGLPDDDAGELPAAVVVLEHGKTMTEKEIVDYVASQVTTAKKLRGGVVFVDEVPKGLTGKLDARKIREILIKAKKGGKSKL
PPC-1+TRAIL kill – compounds killing PPC-1 cancer cells with TRAIL present, primary screen, TRAIL potentiator project, ATPLite luminescence, uHTS; cell killing (% activity), % at 4 µM or 5 µM; PPC-1 cells + TRAIL, ATPLite viability luminescence; 220,000 tested, 0.41% active;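 active means cell killing above 50% in the first pass at 4 µM, then a duplicate retest at 5 µM averaging 50% or more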;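 further: plate controls were cells with TRAIL plus DMSO for no effect and medium-only wells lacking cells for full effect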
FLuc act counter – FLuc activators, initial screening, artefact control for FLuc-dependent activation tests, biochemical, ATPlite luminescence; Luciferin 4-monooxygenase (Photinus pyralis), P08659; ATPlite luciferase biochemical, 10 min; 0 = ATP-free wells, 1 = DMSO control; activation factor at 10 µM; 200,000 tested, under 10 active;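 active means luciferase activation factor, scaled between plate controls, of at least 2 with compound at 10 µM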
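assay system = Luciferase/luciferin detection reagent, cell-free biochemical luciferase assay | also added = ATP substrate | times = 10 min post-reagent at room temperature | measured by = luminescence from luciferase reaction | measure = luciferase activation, seen as luminescence increase over controls | benchmarks = low control with PBS replacing ATP, high control enzyme plus ATP without compound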
APP 5'UTR act – activators of APP 5'UTR luciferase reporter, primary screen, SH-SY5Y cells. SH-SY5Y APP 5'UTR luciferase reporter, luminescence; zero percent = DMSO vehicle wells. activation, % at 2 µM. 190,000 tested, 1% active;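 active means activation above a set limit, based on mean plus 3 SD of controls, cut at about 140% in these data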
Starred values were filed as active, the others as inactive; x = not tested or not shown.

SMILES | TRAIL sens C8 | NF-kB expr up | FLuc inhib CS | PPC-1+TRAIL kill | FLuc act counter | APP 5'UTR act
O=C(OCn1ncc(Cl)c(Cl)c1=O)c1ccc(C(F)(F)F)cc1 | 78* | 1 | -5 | 11 | 1 | 8
COc1ccc(-c2cnnc(N/N=C/c3ccc(OC)c(OC)c3)n2)cc1 | 21 | 1.1 | 30 | 5 | 0.7 | -18
Cc1ccc(C)c(NC(=O)Nc2ccc3c(c2)OCO3)c1 | -8 | x | x | x | x | x
CN(C)CCC(=O)N1C/C(=C/c2ccccc2)C(=O)/C(=C\c2ccccc2)C1 | 95* | x | x | x | x | x
Cc1ccc(-c2nc3ccccn3c2C=O)cc1 | 19 | 3.1 | 50* | 17 | 0.5 | 58
COc1ccc(N=CC2=C(O)c3ccccc3C2=O)cc1 | 88* | 1.4 | 92* | 7 | 0.1 | 137*
Nc1cccc2c1C(=O)N(C(=O)/C=C/c1ccc(F)cc1)C2=O | 12 | 1.2 | 52* | 10 | 0.5 | -17
CC(C)c1cc(C(=O)Nc2cc(Cl)ccc2O)no1 | 4 | 8.6* | 11 | 14 | 0.9 | 139*
COC(=O)c1ccc2nc(-c3ccco3)c(Cc3ccccc3)n2c1 | 6 | x | x | x | x | x
CCCCCCCCN1C(=O)[C@H](CC(=O)N2CCN(C(=O)c3ccco3)CC2)C[C@@]2(C(=O)OC)CC(C)(C)CC=C12 | 19 | x | x | x | x | x
Cc1cccc(-c2c(O)cc(=O)[nH]c2Cl)c1 | 1 | 5.9* | -4 | 14 | 1 | 11
c1ccc(-c2csc(Nc3ncccn3)n2)cc1 | 39 | 2.8 | 28 | 29 | 0.7 | 163*
CC(C)CC(=O)/C(=C\c1ccc(Cl)cc1Cl)n1cncn1 | 64* | 1.1 | -2 | 9 | 1 | -6
CCN(C(=O)CN1C(=O)NC2(CCCC2)C1=O)c1nc2c(C)cccc2s1 | -8 | x | x | x | x | x
O=S1(=O)CC(N2CCCCC2)CN1C1CCCCC1 (centres undefined) | -4 | x | x | x | x | x
c1ccc(Nc2nc(-c3cccnc3)cs2)nc1 | 37 | 5* | 49 | 48 | 0.5 | 194*
O=C(Nc1ccc2[nH]ncc2c1)c1ccc(F)cc1 | 38 | x | x | x | x | x
CCOC(=O)c1cnc(SCc2ccc(C(C)(C)C)cc2)nc1N | -10 | 1.4 | -2 | -10 | 1 | 20
Cc1cccc(Nc2nc(-c3ccccn3)cs2)n1 | 30 | 5.6* | 28 | 7 | 0.7 | 210*
CCCS(=O)(=O)NC(=O)C1(C)CCCN(C(=O)c2ccc3ccccc3n2)C1 (centres undefined) | -10 | x | x | x | x | x
COc1ccc2nc(NC(=O)c3c(C)noc3C)sc2c1 | 42 | x | x | x | x | x
COc1ccc(NC(=O)C2Cc3c(-c4ccccc4Oc4ccccc4)ccnc3O2)cc1OC (centres undefined) | 15 | x | x | x | x | x
Cc1ccc(-n2c(C)cc(C(=O)CSc3nnnn3C)c2C)cc1 | 16 | 5.4* | 20 | -7 | 0.8 | 168*
CCCCC(=O)N/N=C/c1ccc(Sc2cccc3cccnc23)o1 | 0 | 4.4* | -2 | 5 | 1 | 1
Cc1cc(-c2ccccc2)nc(Nc2nc3c(C)cccc3c(=O)[nH]2)n1 | 71* | x | x | x | x | x
SMILES | TRAIL sens C8 | NF-kB expr up | FLuc inhib CS | PPC-1+TRAIL kill | FLuc act counter | APP 5'UTR act
CCCC(=O)Nc1ccc2oc(-c3ccc(OC)c(Br)c3)nc2c1 | 6 | 1.5 | 5 | -7 | 0.9 | 49
O=C(NC(=S)Nc1ncccn1)c1ccc(Cl)cc1Cl | -1 | 2.2 | 64* | 7 | 0.4 | 36
CC(C)(C)OC(=O)NCc1ccc(NC(=O)c2nc[nH]c2C(=O)NCCCNC(=O)c2[nH]cnc2C(=O)Nc2ccc(CNC(=O)OC(C)(C)C)cc2)cc1 | 83* | x | x | x | x | x
C=CCc1c(C)nc(-c2ccccc2)nc1N/N=C/c1ccncc1 | 20 | 0.48 | 53* | 25 | 0.5 | 18
O=C(/C=C/c1ccco1)Nc1cccnc1 | 15 | x | 33 | 10 | 0.7 | 10
CN(C)c1ccc(-c2ccnc3c2CC(C)(C(=O)NCc2ccco2)O3)cc1 (centres undefined) | 21 | x | x | x | x | x
OC(c1ccc(F)c(F)c1)c1nc(-c2cc(F)cc(F)c2)cs1 (centres undefined) | -9 | x | x | x | x | x
COc1ccc(OC)c(NC(=O)c2nc(S(=O)(=O)Cc3ccccc3)ncc2Cl)c1 | 96* | x | x | x | x | x
COc1ccc(C(=O)C(=O)N2CCC(c3ccccc3)CC2)cn1 | -9 | x | x | x | x | x
Cc1cccc(NC(=O)c2ccc3ccccc3n2)c1C | 19 | 9.1* | 42 | 2 | 0.6 | 211*
O=C1C(=Cc2cccs2)Oc2ccccc21 | -12 | x | x | x | x | x
COc1cccc(C(=O)Nc2cccc(-c3ccc(N4CCOCC4)nn3)c2)c1OC | 67* | x | x | x | x | x
COc1ccc(CCNC(=O)Nc2nc(CN)cs2)cc1OC | -10 | x | x | x | x | x
CC(C)C[C@H]1COc2cc(N3CCC[C@H]3CO)ccc2S(=O)(=O)N1 | 5 | x | x | x | x | x
Cc1cc(/C(N)=N/OC(=O)c2ccccc2Cl)no1 | 61* | x | x | 37 | x | x
CCOC(=O)c1sc(N(Cc2ccccc2)C(=O)COC(=O)c2ccccc2O)nc1C | -1 | 1.1 | -5 | 16 | 1.1 | 10
Cc1c(P(=S)(c2ccccc2)c2ccccc2)[n+]2ccccc2n1C/C=C/c1ccccc1 | 78* | x | x | x | x | x
CCOC(=O)c1ccc(-c2ccc3ncnc(NCc4csc(C)n4)c3c2)o1 | -7 | x | x | x | x | x
Nc1ccc(C(=O)Nc2nc3ccccc3s2)cc1 | 50* | 3.9* | 74* | 59* | 0.3 | 160*
Cc1cc(C)nc(-n2nc(C)c(Sc3ccc(F)cc3)c2N)n1 | 5 | 3 | -1 | 3 | 1 | 165*
CCCC(=O)N1CCCC1(C)C(=O)Nc1cc(OC)c(OC)c(OC)c1 (centres undefined) | -12 | x | x | x | x | x
CS(=O)(=O)c1sc(C#N)c2c1C(=O)CC(c1ccccc1)C2 (centres undefined) | 73* | x | x | 4 | x | x
CCCc1cc(=O)[nH]c(SCC(=O)Nc2cc(S(=O)(=O)N3CCCCC3)ccc2C)n1 | 50* | x | x | x | x | x
Nc1c(N(C(=O)Nc2ccc(Cl)c(Cl)c2)C2CCCC2)c(=O)[nH]c(=O)n1Cc1ccccc1 | 63* | 0.87 | -6 | 1 | 1.1 | -1
COc1ccc(CCNC(=O)c2ccc(F)c(S(=O)(=O)N3CCCCC3)c2)cc1 | 1 | x | x | x | x | x
CC(=O)c1cnc2cc(-c3ccc(Cl)cc3)nn2c1C | -13 | 3.6* | 13 | -6 | 0.9 | 42
CCOC(=O)c1ccc(NC(=O)c2nc[nH]c2C(=O)NCCCCCNC(=O)OC(C)(C)C)cc1 | 52* | x | x | 12 | x | x
